Assay results published in ChEMBL document CHEMBL2146363, “Allylic thiocyanates as a new class of antitubercular agents” (Bioorg Med Chem Lett, 2012).
Values after ≈ are worked out from the molar mass of the structure shown.

Tests used:
[1] = system: Mycobacterium tuberculosis; assay: Antitubercular activity against Mycobacterium tuberculosis H37Rv in GAS medium after 4 days by microplate alamar blue assay; type: functional; details: 96 h
Procedure, shortened: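 Replicating M. tuberculosis H37Rv grown in GAS (glycerol–alanine–salts) medium. MIC determined by microplate Alamar Blue assay (MABA).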

[2] = system: Mycobacterium tuberculosis; assay: Antitubercular activity against Mycobacterium tuberculosis H37Rv in 7H12 medium after 4 days by microplate alamar blue assay; type: functional; details: 96 h
Procedure, shortened: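 Replicating M. tuberculosis H37Rv tested in Middlebrook 7H12 medium, which lacks glycerol and uses palmitic acid as carbon source. MIC read by microplate Alamar Blue assay (MABA).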

[3] = system: Mycobacterium tuberculosis; assay: Antitubercular activity against Mycobacterium tuberculosis H37Rv in 7H12 medium incubated for 10 days in anaerobic condition followed by incubation for 48 hrs in aerobic condition by low oxygen recovery assay; type: functional
Procedure, shortened: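 Non-replicating M. tuberculosis H37Rv tested in 7H12 medium (palmitic acid carbon source, no glycerol) under low-oxygen conditions by the low-oxygen-recovery assay (LORA), which models persistence or latency. Read-out is MIC.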

[4] = system: Vero; assay: Cytotoxicity against african green monkey Vero cells after 72 hrs by MTS assay; type: cell-based; details: Chlorocebus sabaeus
Procedure, shortened: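 African green monkey kidney VERO cell line; toxicity read as half-maximal inhibitory concentration (IC50). Each reported value is the average of three individual measurements, rounded to the nearest dilution.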

[5] = Selectivity ratio of IC50 for african green monkey Vero cells to MIC for Mycobacterium tuberculosis H37Rv in GAS medium; type: functional

| Structure (SMILES) | MIC [1] | further results |
| --- | --- | --- |
| COC(=O)/C(=C/c1ccc(F)cc1)CSC#N | 0.5 µM (≈ 0.126 µg/mL) | MIC [2]: 16 µM (≈ 4.02 µg/mL); MIC [3]: 16 µM (≈ 4.02 µg/mL); IC50 [4]: 32 µM |
| COC(=O)/C(=C/c1ccccc1Br)CSC#N | 0.25 µM (≈ 0.078 µg/mL) | MIC [2]: 8 µM (≈ 2.5 µg/mL); MIC [3]: 4 µM (≈ 1.25 µg/mL); IC50 [4]: 32 µM; Selectivity ratio [5]: >100 |
| COC(=O)/C(=C/c1ccccc1Cl)CSC#N | > 128 µM | – |
| COC(=O)/C(=C/c1ccc2c(c1)OCO2)CSC(=N)N | > 128 µM | – |
| COC(=O)/C(=C/c1ccccc1)CS/C(=N\C(C)=O)NC(C)=O | 32 µM (≈ 10.7 µg/mL) | – |
| COC(=O)/C(=C/c1ccc2c(c1)OCO2)CSC(=N)Nc1ccccc1 | 16 µM (≈ 5.93 µg/mL) | – |
| COC(=O)/C(=C/c1ccc(F)cc1)CSC(=N)Nc1ccccc1 | 8 µM (≈ 2.76 µg/mL) | – |
| COC(=O)/C(=C/c1ccc(OC)cc1)CSC(=N)N | 32 µM (≈ 8.97 µg/mL) | – |
| COC(=O)/C(=C/C=C/c1ccccc1)CSC#N | > 128 µM | – |
| COC(=O)/C(=C/c1ccc(C)cc1)CSC(=N)Nc1ccccc1 | 16 µM (≈ 5.45 µg/mL) | – |
| COC(=O)/C(=C/c1ccc2c(c1)OCO2)CN=[N+]=[N-] | 64 µM (≈ 16.7 µg/mL) | – |
| COC(=O)/C(=C/c1ccc2ccccc2c1)CN=[N+]=[N-] | > 128 µM | – |
| COC(=O)/C(=C/c1ccc(OC)cc1)CSC#N | 16 µM (≈ 4.21 µg/mL) | – |
| COC(=O)/C(=C/c1ccc(Cl)cc1)CSC(=N)Nc1ccccc1 | 8 µM (≈ 2.89 µg/mL) | – |
| COC(=O)/C(=C/c1ccccc1)CSC#N | 1 µM (≈ 0.233 µg/mL) | – |
| COC(=O)/C(=C/c1ccc(Cl)cc1)CN=[N+]=[N-] | > 128 µM | – |
| COC(=O)/C(=C/c1ccc([N+](=O)[O-])cc1)CN=[N+]=[N-] | 4 µM (≈ 1.05 µg/mL) | MIC [2]: > 32 µM; MIC [3]: 16 µM (≈ 4.2 µg/mL); IC50 [4]: > 64 µM |
| COC(=O)/C(=C/c1ccc(OC)cc1)CN=[N+]=[N-] | > 128 µM | – |
| COC(=O)/C(=C/c1ccc2c(c1)OCO2)CSC#N | > 128 µM | – |
| COC(=O)/C(=C/c1ccc(Cl)cc1)CSC#N | 0.25 µM (≈ 0.0669 µg/mL) | MIC [2]: 8 µM (≈ 2.14 µg/mL); MIC [3]: 8 µM (≈ 2.14 µg/mL); IC50 [4]: 16 µM |
| COC(=O)/C(=C/c1ccccc1[N+](=O)[O-])CSC(=N)Nc1ccccc1 | 16 µM (≈ 5.94 µg/mL) | – |

| Structure (SMILES) | MIC [1] | further results |
| --- | --- | --- |
| COC(=O)/C(=C/c1ccc([N+](=O)[O-])cc1)CSC(=N)Nc1ccccc1 | 4 µM (≈ 1.49 µg/mL) | MIC [2]: > 32 µM; MIC [3]: > 64 µM; IC50 [4]: > 64 µM |
| COC(=O)/C(=C/c1ccccc1)CN=[N+]=[N-] | > 128 µM | – |
| COC(=O)/C(=C/c1ccccc1Cl)CS/C(=N\C(C)=O)NC(C)=O | 32 µM (≈ 11.8 µg/mL) | – |
| COC(=O)/C(=C/c1ccccc1Cl)CSC(=N)N | > 128 µM | – |
| COC(=O)/C(=C/c1ccc([N+](=O)[O-])cc1)CSC(=N)N | 8 µM (≈ 2.36 µg/mL) | MIC [2]: 64 µM (≈ 18.9 µg/mL) |
| COC(=O)/C(=C/c1ccc(Cl)cc1Cl)CSC#N | > 128 µM | – |
| COC(=O)/C(=C/c1ccccc1)CSC(=N)Nc1ccccc1 | 16 µM (≈ 5.22 µg/mL) | – |
| COC(=O)/C(=C/c1cccc([N+](=O)[O-])c1)CSC(=N)Nc1ccccc1 | 16 µM (≈ 5.94 µg/mL) | – |
| COC(=O)/C(=C/c1ccc(Cl)cc1Cl)CN=[N+]=[N-] | > 128 µM | – |
| COC(=O)/C(=C/C=C/c1ccccc1)CN=[N+]=[N-] | 64 µM (≈ 15.6 µg/mL) | – |
| COC(=O)/C(=C/c1ccc2ccccc2c1)CSC#N | 0.25 µM (≈ 0.0708 µg/mL) | MIC [2]: 32 µM (≈ 9.07 µg/mL); MIC [3]: 16 µM (≈ 4.53 µg/mL); IC50 [4]: 32 µM; Selectivity ratio [5]: >100 |
| COC(=O)/C(=C/c1ccc(OC)c(OC)c1)CSC#N | 16 µM (≈ 4.69 µg/mL) | – |
| COC(=O)/C(=C/c1ccc(C)cc1)CSC#N | 0.5 µM (≈ 0.124 µg/mL) | MIC [2]: 8 µM (≈ 1.98 µg/mL); MIC [3]: 16 µM (≈ 3.96 µg/mL); IC50 [4]: 32 µM |
| COC(=O)/C(=C/c1ccc([N+](=O)[O-])cc1)CSC#N | > 128 µM | – |
| COC(=O)/C(=C/c1ccccc1[N+](=O)[O-])CN=[N+]=[N-] | 64 µM (≈ 16.8 µg/mL) | – |
| COC(=O)/C(=C/c1ccccc1)CSC(=N)N | 64 µM (≈ 16 µg/mL) | – |
| COC(=O)/C(=C/c1ccc(OC)cc1)CSC(=N)Nc1ccccc1 | 16 µM (≈ 5.7 µg/mL) | – |
| COC(=O)/C(=C/c1ccc(Br)cc1)CSC#N | 0.25 µM (≈ 0.078 µg/mL) | MIC [2]: 16 µM (≈ 5 µg/mL); MIC [3]: 16 µM (≈ 5 µg/mL); IC50 [4]: 32 µM; Selectivity ratio [5]: >100 |
| COC(=O)/C(=C/c1ccccc1Cl)CN=[N+]=[N-] | > 128 µM | – |
| COC(=O)/C(=C/c1ccccc1[N+](=O)[O-])CSC#N | 8 µM (≈ 2.23 µg/mL) | – |
